Test results as given in ChEMBL document CHEMBL1127330, “N-Phosphonomethyl dipeptides and their phosphonate prodrugs, a new generation of neutral endopeptidase (NEP, EC 3.4.24.11) inhibitors” (J Med Chem, 1994).

tested on: not listed separately; test: Ratio of maximum plasma concentration (C) measured ex vivo to that of IC50 of (10a or 10c) in rat treated intravenously with 10 mg/kg; type: functional; details: route intravenous
Procedure, shortened: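 Conscious rats, femorally catheterised 24 h earlier, dosed iv at 10 mg/kg. Arterial blood was sampled before and at intervals after dosing into EDTA, then centrifuged. Plasma was ultrafiltered through a 30 000 MW cutoff with 0.1 N HCl at 10 °C. Unbound active inhibitor in the ultrafiltrate was measured by GAAP/rat kidney membrane NEP assay and expressed relative to the IC50 of the active metabolite.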

SMILES	Ratio
Cc1ccc(OP(=O)(CN[C@@H](Cc2ccc(-c3ccccc3)cc2)C(=O)NCCC(=O)O)Oc2ccc(C)cc2)cc1	31
Cc1ccc(OP(=O)(CN[C@@H](Cc2ccc(-c3ccccc3)cc2)C(=O)NCCC(=O)O)Oc2ccc(C)c(C)c2)cc1C	40
CCOC(=O)CCNC(=O)C(Cc1ccc(-c2ccccc2)cc1)NCP(=O)(OCOC(=O)C(C)(C)C)OCOC(=O)C(C)(C)C (configuration not stated)	816
CC(C)N(C(=O)COC(=O)CCNC(=O)[C@H](Cc1ccc(-c2ccccc2)cc1)NCP(=O)(O)Oc1ccccc1)C(C)C	5
CCCCCCCC(=O)OC(OP(=O)(O)CNC(Cc1ccc(-c2ccccc2)cc1)C(=O)NCCC(=O)OCC)C(C)C (configuration not stated)	50
O=C(CCNC(=O)[C@H](Cc1ccc(-c2ccccc2)cc1)NCP(=O)(Oc1ccccc1)Oc1ccccc1)OC1CCc2ccccc21 (some centres not stated)	69
CCOC(=O)CCNC(=O)C(Cc1ccc(-c2ccccc2)cc1)NCP(=O)(OC(OC(=O)C(C)C)C(C)C)OC(OC(=O)C(C)C)C(C)C (configuration not stated)	97
O=C(O)CCNC(=O)[C@H](Cc1ccc(-c2ccccc2)cc1)NCP(=O)(O)Oc1ccccc1	41
COc1ccc(OP(=O)(CN[C@@H](Cc2ccc(-c3ccccc3)cc2)C(=O)NCCC(=O)O)Oc2ccc(OC)cc2)cc1	5
COc1cccc(OP(=O)(CN[C@@H](Cc2ccc(-c3ccccc3)cc2)C(=O)NCCC(=O)O)Oc2cccc(OC)c2)c1	240
O=C(O)CCNC(=O)[C@H](Cc1ccc(-c2ccccc2)cc1)NCP(=O)(OC1CCc2ccccc21)OC1CCc2ccccc21 (some centres not stated)	41
CCOC(=O)CCNC(=O)C(Cc1ccc(-c2ccccc2)cc1)NCP(=O)(OCOC(=O)C(C)C)OCOC(=O)C(C)C (configuration not stated)	535
CCOC(=O)CCNC(=O)C(Cc1ccc(-c2ccccc2)cc1)NCP(=O)(OC(OC(=O)CC)C(C)C)OC(OC(=O)CC)C(C)C (configuration not stated)	503
CCC(=O)OC(OP(=O)(CNC(Cc1ccc(-c2ccccc2)cc1)C(=O)NCCC(=O)O)OC(OC(=O)CC)C(C)C)C(C)C (configuration not stated)	380
CCCc1ccc(OP(=O)(CN[C@@H](Cc2ccc(-c3ccccc3)cc2)C(=O)NCCC(=O)O)Oc2ccc(CCC)cc2)cc1	18
O=C(CCNC(=O)[C@H](Cc1ccc(-c2ccccc2)cc1)NCP(=O)(O)Oc1ccccc1)OCc1ccccc1	16
CCC(=O)OC(C)OP(=O)(CNC(Cc1ccc(-c2ccccc2)cc1)C(=O)NCCC(=O)O)OC(C)OC(=O)CC (configuration not stated)	283
CCOC(=O)CCNC(=O)[C@H](Cc1ccc(-c2ccccc2)cc1)NCP(=O)(Oc1ccccc1)Oc1ccccc1	160
CC(C)(C)C(=O)OCOP(=O)(CNC(Cc1ccc(-c2ccccc2)cc1)C(=O)NCCC(=O)O)OCOC(=O)C(C)(C)C (configuration not stated)	322
CCOC(=O)CCNC(=O)C(Cc1ccc(-c2ccccc2)cc1)NCP(=O)(OC(OC(=O)CC)C1CCCCC1)OC(OC(=O)CC)C1CCCCC1 (configuration not stated)	64
CCN(CC)C(=O)COC(=O)CCNC(=O)[C@H](Cc1ccc(-c2ccccc2)cc1)NCP(=O)(O)Oc1ccccc1	9
Cc1cc(C)cc(OP(=O)(CN[C@@H](Cc2ccc(-c3ccccc3)cc2)C(=O)NCCC(=O)O)Oc2cc(C)cc(C)c2)c1	149
O=C(CCNC(=O)[C@H](Cc1ccc(-c2ccccc2)cc1)NCP(=O)(Oc1ccccc1)Oc1ccccc1)OCc1ccccc1	75
O=C(O)CCNC(=O)[C@H](Cc1ccc(-c2ccccc2)cc1)NCP(=O)(Oc1ccccc1)Oc1ccccc1	225
CCN(CC)C(=O)COC(=O)CCNC(=O)[C@H](Cc1ccc(-c2ccccc2)cc1)NCP(=O)(Oc1ccccc1)Oc1ccccc1	135
CC(C)c1ccc(OP(=O)(CN[C@@H](Cc2ccc(-c3ccccc3)cc2)C(=O)NCCC(=O)O)Oc2ccc(C(C)C)cc2)cc1	40

target: T1, Neprilysin (Rattus norvegicus, UniProt P07861); test: In vitro inhibition of Neutral endopeptidase (NEP) enzyme; details: not given
T1 sequence (P07861 whole entry): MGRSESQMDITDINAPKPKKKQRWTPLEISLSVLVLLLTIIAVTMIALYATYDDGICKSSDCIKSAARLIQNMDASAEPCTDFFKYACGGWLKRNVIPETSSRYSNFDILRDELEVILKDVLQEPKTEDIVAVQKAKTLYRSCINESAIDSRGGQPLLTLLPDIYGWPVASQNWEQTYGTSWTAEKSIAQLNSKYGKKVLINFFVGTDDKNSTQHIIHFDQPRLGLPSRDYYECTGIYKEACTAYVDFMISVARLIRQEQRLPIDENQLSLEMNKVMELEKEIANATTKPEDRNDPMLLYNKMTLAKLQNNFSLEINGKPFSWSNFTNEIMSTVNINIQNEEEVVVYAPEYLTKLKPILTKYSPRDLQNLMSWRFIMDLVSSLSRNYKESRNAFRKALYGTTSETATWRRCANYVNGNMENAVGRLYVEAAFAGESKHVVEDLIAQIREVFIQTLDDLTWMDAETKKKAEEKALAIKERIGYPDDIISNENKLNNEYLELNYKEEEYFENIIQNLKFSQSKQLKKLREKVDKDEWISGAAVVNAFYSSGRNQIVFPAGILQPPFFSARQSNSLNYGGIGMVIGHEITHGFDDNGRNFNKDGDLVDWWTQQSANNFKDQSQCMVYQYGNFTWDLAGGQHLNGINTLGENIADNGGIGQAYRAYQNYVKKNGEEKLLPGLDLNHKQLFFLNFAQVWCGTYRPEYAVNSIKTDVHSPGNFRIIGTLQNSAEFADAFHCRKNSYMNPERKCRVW

IC50 [nM]	SMILES
120	CCOC(=O)CCNC(=O)C(Cc1ccc(-c2ccccc2)cc1)NCP(=O)(O)O (configuration not stated)
> 1000	O=C(O)CCNC(=O)C(Cc1ccccc1)OP(=O)(O)CCc1ccccc1 (configuration not stated)
> 1000	O=C(O)CCNC(=O)C(Cc1ccccc1)CP(=O)(O)OCCc1ccccc1 (configuration not stated)
4	O=C(O)CCNC(=O)C(Cc1ccc(-c2ccccc2)cc1)NCP(=O)(O)O (configuration not stated)
11	O=C(O)CCCNC(=O)C(Cc1ccc(-c2ccccc2)cc1)NCP(=O)(O)O (configuration not stated)
10	O=C(O)c1ccc(NC(=O)C(Cc2ccc(-c3ccccc3)cc2)NCP(=O)(O)O)cc1 (configuration not stated)
> 1000	O=C(O)CCNC(=O)C(Cc1ccccc1)OP(=O)(O)CNC(=O)OCc1ccccc1 (configuration not stated)
1.9	O=C(O)CCNC(=O)[C@H](Cc1ccc(-c2ccccc2)cc1)NCP(=O)(O)O
1800	O=C(O)CCNC(=O)[C@@H](Cc1ccc(-c2ccccc2)cc1)NCP(=O)(O)O
> 1000	O=C(O)CCNC(=O)C(Cc1ccccc1)OP(=O)(O)CCCCc1ccccc1 (configuration not stated)
2	O=C(N[C@H](C(=O)O)c1ccccc1)C(Cc1ccc(-c2ccccc2)cc1)NCP(=O)(O)O (some centres not stated)
3	C[C@H](NC(=O)C(Cc1ccc(-c2ccccc2)cc1)NCP(=O)(O)O)C(=O)O (some centres not stated)
207	O=C(O)CCNC(=O)C(Cc1ccccc1)CP(=O)(O)O (configuration not stated)
301	COP(=O)(O)CNC(Cc1ccc(-c2ccccc2)cc1)C(=O)NCCC(=O)O (configuration not stated)
5	O=C(O)CNC(=O)C(Cc1ccc(-c2ccccc2)cc1)NCP(=O)(O)O (configuration not stated)
1000	O=C(O)CCNC(=O)C(Cc1ccc(-c2ccccc2)cc1)NCP(=O)(O)OCc1ccccc1 (configuration not stated)
14	O=C(O)CCNC(=O)C(Cc1ccc(-c2ccc(F)cc2)cc1)NCP(=O)(O)O (configuration not stated)
1150	O=C(O)CCNC(=O)C(Cc1ccccc1)NCP(=O)(O)O (configuration not stated)

SMILES	IC50 [nM]
CCOP(=O)(CNC(Cc1ccc(-c2ccccc2)cc1)C(=O)NCCC(=O)O)OCC (configuration not stated)	> 1000
O=C(O)CCNC(=O)[C@H](Cc1ccc(-c2ccccc2)cc1)NCP(=O)(O)Oc1ccccc1	238
CC(C)C[C@H](NP(=O)(O)O[C@@H]1O[C@@H](C)[C@H](O)[C@@H](O)[C@H]1O)C(=O)N[C@@H](Cc1c[nH]c2ccccc12)C(=O)O [PHOSPHORAMIDON]	27
